Test results published in ChEMBL document CHEMBL1152649, “Synthesis, cytotoxicity and human telomerase inhibition activities of a series of 1,2-heteroannelated anthraquinones and anthra[1,2-d]imidazole-6,11-dione homologues” (2009).
The source made the active and inactive calls. No cut-off for these calls is given here.

Columns and labels:
[1] = Cytotoxicity against human H1299 cells at 100 uM after 48 hrs by MTT assay; format: functional; conditions: NCI-H1299, 48 h
How it was run: (§1)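 H1299 non-small cell lung cancer cells were grown in RPMI 1640 with 10% FBS, penicillin and streptomycin at 37 °C under 5% CO2. About 2 × 10³ cells per well were seeded and left 24 h. Compounds were dissolved fresh in DMSO, diluted into complete medium and applied for 48 h. MTT was then added for 4 h at 37 °C, followed by lysis buffer (20% SDS, 50% DMF) for 16 h, and absorbance was read at 550 nm.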

[2] = Cytotoxicity against human H1299 cells at 1 uM after 48 hrs by MTT assay; format: functional; conditions: NCI-H1299, 48 h; how it was run: as §1
[3] = biological target: Telomerase reverse transcriptase (Homo sapiens) (UniProt O14746); experiment: Inhibition of TERT in human H1299 cells assessed as residual transcriptional activity at 100 uM after 24 hrs by SEAP reporter gene assay; values are per cent of control
[4] = biological target: Telomerase reverse transcriptase (Homo sapiens) (UniProt O14746); experiment: Inhibition of telomerase in human H1299 cells up to 100 uM by TRAP assay; format: cell-based
How it was run: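 PCR-based telomeric repeat amplification protocol (TRAP). The telomerase source was total lysate of H1299 lung cancer cells, with protein measured against BSA standards. Controls were extract without inhibitor and RNase A-treated extract.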

[5] = biological target: Telomerase reverse transcriptase (Homo sapiens) (UniProt O14746); experiment: Inhibition of TERT in human H1299 cells assessed as residual transcriptional activity at 1 uM after 24 hrs by SEAP reporter gene assay; values are per cent of control
[6] = Cytotoxicity against human H1299 cells at 10 uM after 48 hrs by MTT assay; format: functional; conditions: NCI-H1299, 48 h; how it was run: as §1
[7] = biological target: Telomerase reverse transcriptase (Homo sapiens) (UniProt O14746); experiment: Inhibition of TERT in human H1299 cells assessed as residual transcriptional activity at 10 uM after 24 hrs by SEAP reporter gene assay; values are per cent of control

Chain of Telomerase reverse transcriptase (Homo sapiens) (O14746 whole entry): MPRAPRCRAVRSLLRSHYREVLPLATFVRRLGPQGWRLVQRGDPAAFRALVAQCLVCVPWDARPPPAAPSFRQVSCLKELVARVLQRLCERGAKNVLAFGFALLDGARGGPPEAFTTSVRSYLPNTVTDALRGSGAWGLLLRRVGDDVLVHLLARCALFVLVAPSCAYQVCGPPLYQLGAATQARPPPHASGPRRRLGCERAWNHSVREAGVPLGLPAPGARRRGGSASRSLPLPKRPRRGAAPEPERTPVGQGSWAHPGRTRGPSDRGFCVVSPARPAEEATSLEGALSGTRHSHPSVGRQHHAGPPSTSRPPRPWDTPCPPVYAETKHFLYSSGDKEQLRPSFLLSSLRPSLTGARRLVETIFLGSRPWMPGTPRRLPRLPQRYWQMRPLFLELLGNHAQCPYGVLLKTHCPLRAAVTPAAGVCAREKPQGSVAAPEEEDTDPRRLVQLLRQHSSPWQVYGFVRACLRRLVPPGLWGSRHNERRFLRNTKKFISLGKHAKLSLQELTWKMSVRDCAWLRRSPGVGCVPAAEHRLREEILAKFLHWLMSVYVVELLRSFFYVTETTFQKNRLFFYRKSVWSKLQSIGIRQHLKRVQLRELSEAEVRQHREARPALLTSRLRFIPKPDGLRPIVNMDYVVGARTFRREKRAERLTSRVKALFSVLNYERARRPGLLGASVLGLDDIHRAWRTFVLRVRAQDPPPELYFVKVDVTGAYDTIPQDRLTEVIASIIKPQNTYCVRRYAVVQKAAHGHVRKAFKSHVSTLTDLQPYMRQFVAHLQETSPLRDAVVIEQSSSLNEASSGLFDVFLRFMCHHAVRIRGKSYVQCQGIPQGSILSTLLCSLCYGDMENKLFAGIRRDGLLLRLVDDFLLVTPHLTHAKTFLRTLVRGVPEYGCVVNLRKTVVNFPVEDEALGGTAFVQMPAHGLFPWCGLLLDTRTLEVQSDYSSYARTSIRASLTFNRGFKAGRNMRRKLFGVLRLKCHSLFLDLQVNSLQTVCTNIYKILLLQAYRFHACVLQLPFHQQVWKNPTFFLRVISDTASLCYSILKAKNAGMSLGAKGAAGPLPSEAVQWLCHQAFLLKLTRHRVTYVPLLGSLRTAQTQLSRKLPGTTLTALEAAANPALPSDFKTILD

residual activity [3] [%] | inhibition [4] | residual activity [5] [%] | residual activity [7] [%] | SMILES | viability at 100 µM [1] [%] | viability at 1 µM [2] [%] | viability at 10 µM [6] [%]
41 | inactive | 77 | 76 | COc1ccc(OC)c(-c2nc3ccc4c(c3[nH]2)C(=O)c2ccccc2C4=O)c1 | 13 | 91 | 39
31 | inactive | 97 | 100 | O=C1c2ccccc2C(=O)c2c1ccc1[nH]c(=S)[nH]c21 | 54 | 101 | 99
32 | inactive | 89 | 88 | CCCCCCCc1nc2ccc3c(c2[nH]1)C(=O)c1ccccc1C3=O | 40 | 85 | 69
5 | inactive | 94 | 81 | O=C1c2ccccc2C(=O)c2c1ccc1nc(CCl)[nH]c21 | 26 | 80 | 79
26 | inactive | 95 | 88 | Cc1nc2ccc3c(c2nc1C)C(=O)c1ccccc1C3=O | 25 | 78 | 69
13 | inactive | 83 | 76 | CC(C)c1nc2ccc3c(c2[nH]1)C(=O)c1ccccc1C3=O | 34 | 95 | 73
11 | inactive | 67 | 58 | CCC(C)c1nc2ccc3c(c2[nH]1)C(=O)c1ccccc1C3=O (stereo unspecified) | 43 | 77 | 83
29 | inactive | 88 | 87 | CC(C)(C)c1nc2ccc3c(c2[nH]1)C(=O)c1ccccc1C3=O | 56 | 83 | 81
13 | inactive | 63 | 34 | CC/C=C/c1nc2ccc3c(c2[nH]1)C(=O)c1ccccc1C3=O | 14 | 69 | 48
29 | inactive | 99 | 97 | CC1(c2ccccc2)Nc2ccc3c(c2N1)C(=O)c1ccccc1C3=O (stereo unspecified) | 29 | 99 | 99
6 | inactive | 85 | 62 | O=C1c2ccccc2C(=O)c2c1ccc1nc(-c3ccc([N+](=O)[O-])cc3)[nH]c21 | 33 | 84 | 52
19 | inactive | 101 | 82 | Cc1nc2ccc3c(c2[nH]1)C(=O)c1ccccc1C3=O | 33 | 64 | 44
36 | inactive | 91 | 84 | CCCCc1nc2ccc3c(c2[nH]1)C(=O)c1ccccc1C3=O | 20 | 85 | 70
